ChEMBL document CHEMBL3352217, “Expanding the results of a high throughput screen against an isochorismate-pyruvate lyase to enzymes of a similar scaffold or mechanism” (Bioorg Med Chem, 2014)

Key:
Escherichia coli = assay: Ratio of I50 to Km for Escherichia coli Chorismate mutase
In short: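 N-His-tagged E. coli chorismate mutase domain (PheA), 500 nM. Chorismate at its Km (600 µM), inhibitor 0–500 µM, all post-mixing. Initial rates from A310 decrease over 30 s, in triplicate. I50 is the concentration giving 50% inhibition at substrate = Km, divided by Km.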

[1] = Inhibition of Pseudomonas aeruginosa PAO1 PchB
[2] = Inhibition of Pseudomonas aeruginosa PAO1 PchB expressed in Escherichia coli BL21(DE3) using isochorismate as substrate assessed as salicylate production by fluorescence spectrometry
In short: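 Untagged PchB at 50 nM in 50 mM potassium phosphate pH 8. […] Initial velocities at 25 °C were taken from salicylate fluorescence (ex 310/em 430 nm) over 120 s of the linear phase. IC50 came from dose-response percent inhibition.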

[3] = biological target: T1, Bifunctional chorismate mutase/prephenate dehydratase (Escherichia coli (strain K12), UniProt P0A9J8); assay: Inhibition of Escherichia coli K-12 EcCM expressed in Escherichia coli BL21 Star (DE3) pLysS using chorismate as substrate assessed as disappearance of chorismate by stopped-flow analysis
T1 sequence (P0A9J8 whole entry): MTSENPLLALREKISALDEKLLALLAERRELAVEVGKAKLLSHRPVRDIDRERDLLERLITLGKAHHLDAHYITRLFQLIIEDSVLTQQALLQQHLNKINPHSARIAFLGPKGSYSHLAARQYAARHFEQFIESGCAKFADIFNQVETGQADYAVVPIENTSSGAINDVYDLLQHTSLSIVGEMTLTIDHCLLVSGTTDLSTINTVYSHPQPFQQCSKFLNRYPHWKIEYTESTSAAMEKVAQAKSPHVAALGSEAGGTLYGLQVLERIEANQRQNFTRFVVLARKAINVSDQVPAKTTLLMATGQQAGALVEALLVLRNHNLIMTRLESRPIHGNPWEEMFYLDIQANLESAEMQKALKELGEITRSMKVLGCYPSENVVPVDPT
In short: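 His-tagged EcCM domain was Ni-affinity and size-exclusion purified. Post-mixing concentrations were 500 nM enzyme, chorismate at Km (600 µM) and inhibitor 0–500 µM. Rate was the A310 decrease over 30 s, in triplicate, giving IC50.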

[4] = Inhibition of Pseudomonas aeruginosa PAO1 PchB expressed in Escherichia coli BL21(DE3) using isochorismate as substrate assessed as pyruvate production after 10 mins by microplate reader analysis
In short: (§1)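 Pyruvate output at 25 °C, with PchB at 50 nM in 50 mM potassium phosphate pH 8 started with isochorismate, or Irp9 at 200 nM started with chorismate. Substrate was above the 10 µM Km and inhibitor was varied. Samples taken at 2-min points were quenched in 0.25 g/L DNPH in 1 M HCl and held 10 min at 37 °C. NaOH was added and A515 read, converted to pyruvate by standard curve. Runs were in triplicate, giving IC50.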

[5] = biological target: T2, Salicylate synthetase, Irp9 (Yersinia enterocolitica, UniProt Q9X9I8); assay: Inhibition of Yersinia enterocolitica Irp9 using chorismate as substrate assessed as pyruvate production after 10 mins by microplate reader analysis; in short: as §1
T2 sequence (Q9X9I8 whole entry): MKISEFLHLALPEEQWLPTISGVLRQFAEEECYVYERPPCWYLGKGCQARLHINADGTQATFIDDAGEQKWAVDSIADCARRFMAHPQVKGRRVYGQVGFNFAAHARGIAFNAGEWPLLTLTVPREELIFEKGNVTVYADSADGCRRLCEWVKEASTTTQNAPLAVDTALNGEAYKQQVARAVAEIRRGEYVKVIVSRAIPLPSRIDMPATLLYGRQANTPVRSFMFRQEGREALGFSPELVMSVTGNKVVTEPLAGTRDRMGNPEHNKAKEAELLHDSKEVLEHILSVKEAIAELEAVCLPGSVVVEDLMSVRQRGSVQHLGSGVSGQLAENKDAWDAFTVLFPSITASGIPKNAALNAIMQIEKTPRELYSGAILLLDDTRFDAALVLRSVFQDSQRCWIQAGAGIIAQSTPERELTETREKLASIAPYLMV

[6] = biological target: T2, Salicylate synthetase, Irp9; assay: Inhibition of Yersinia enterocolitica Irp9 using chorismate as substrate assessed as salicylate production by fluorescence spectrometry
In short: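 Irp9 at 100 nM in 50 mM Tris-HCl pH 7.5, 10 mM MgCl2, 10% glycerol. Reaction was started with chorismate, with inhibitor concentration varied. Initial velocities at 25 °C were taken from salicylate fluorescence (ex 310/em 430 nm) over 120 s of the linear phase. IC50 came from the dose-response.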

Pseudomonas aeruginosa [7] = assay: Antimicrobial activity against Pseudomonas aeruginosa PAO1 PchE deletion mutant after 24 hrs by microplate reader analysis in presence of 5 uM FeCl3; format: functional, organism-based; conditions: PAO1, 24 h
In short: (§2)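 Overnight LB cultures were diluted to OD600 0.5 in PMH-D medium. Cells were added to PMH-D containing FeCl3, either 5 µM (iron-limited) or 200 µM (iron-rich), with inhibitor at 0–5 mM (DMSO vehicle). Plates were shaken at 37 °C for 24 h. Cells were then pelleted, the medium was removed, and cells were resuspended in LB. A600 was read. Growth was normalized to no-inhibitor cultures to give EC50.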

[8] = biological target: T1, Bifunctional chorismate mutase/prephenate dehydratase; assay: Competitive inhibition of Escherichia coli K-12 EcCM expressed in Escherichia coli BL21 Star (DE3) pLysS using chorismate as substrate
In short: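 N-terminally His-tagged chorismate mutase domain of pheA, purified by Ni-chelate and size-exclusion chromatography. Enzyme with inhibitor mixed 1:1 with chorismate. Final concentrations: enzyme 500 nM, chorismate 0–2 mM, inhibitor 0–50 µM. Initial rates read as the 30 s decrease in absorbance at 310 nm, giving Ki and inhibition mode.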

Pseudomonas aeruginosa [9] = assay: Antimicrobial activity against Pseudomonas aeruginosa PAO1 PvdA deletion mutant after 24 hrs by microplate reader analysis in presence of 200 uM FeCl3; format: functional, organism-based; in short: as §2
[10] = Competitive inhibition of Pseudomonas aeruginosa PAO1 PchB expressed in Escherichia coli BL21(DE3) using isochorismate as substrate
In short: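 Untagged PchB at 50 nM final, in 50 mM potassium phosphate pH 8 (plus 1 mM TCEP for stopped-flow runs), at 25 °C. Isochorismate was varied up to 75 µM and inhibitor up to 1.5 µM. Salicylate formation was followed by fluorescence (excitation 310 nm; emission 430 nm or 360 nm cutoff) as linear initial velocities, over 120 s on a cuvette fluorimeter or 30 s by stopped-flow.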

Pseudomonas aeruginosa [11] = assay: Antimicrobial activity against Pseudomonas aeruginosa PAO1 PvdA deletion mutant after 24 hrs by microplate reader analysis in presence of 5 uM FeCl3; format: functional, organism-based; conditions: PAO1, 24 h; in short: as §2
[12] = biological target: T2, Salicylate synthetase, Irp9; assay: Competitive inhibition of Yersinia enterocolitica Irp9 using chorismate as substrate
In short: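 Stopped-flow kinetics at 25 °C in 50 mM Tris pH 7.5, 10 mM MgCl2, 10% glycerol. Final Irp9 was 100 nM, chorismate 0–40 µM and inhibitor 0–10 µM. Enzyme plus inhibitor was mixed with chorismate. Initial velocities came from the rise in salicylate fluorescence (ex 310 nm, 360 nm cutoff filter) over 30 s. Ki and inhibition mode were derived from these rates.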

Pseudomonas aeruginosa [13] = assay: Antimicrobial activity against wild-type Pseudomonas aeruginosa PAO1 after 24 hrs by microplate reader analysis in presence of 5 uM FeCl3; format: functional, organism-based; conditions: PAO1, 24 h; in short: as §2
Yersinia enterocolitica = assay: Antimicrobial activity against Yersinia enterocolitica ATCC 9610 after 24 hrs by microplate reader analysis in presence of 5 uM FeCl3; format: functional, organism-based; conditions: ATCC 9610, 24 h; in short: as §2
Pseudomonas aeruginosa [14] = assay: Antimicrobial activity against wild-type Pseudomonas aeruginosa PAO1 after 24 hrs by microplate reader analysis in presence of 200 uM FeCl3; format: functional, organism-based; in short: as §2
Pseudomonas aeruginosa [15] = assay: Antimicrobial activity against Pseudomonas aeruginosa PAO1 PchE deletion mutant after 24 hrs by microplate reader analysis in presence of 200 uM FeCl3; format: functional, organism-based; in short: as §2

| Compound | IC50 [2] | IC50 [3] | IC50 [4] | IC50 [5] | also measured |
| --- | --- | --- | --- | --- | --- |
| O=C(O)C1CC2(C(=O)O)C=CC(O)C(C2)O1 (configuration not stated) | – | – | – | – | Ratio (Escherichia coli): 0.008; Ki [1]: 2 µM |
| O=C1S/C(=C/c2cc([N+](=O)[O-])cc([N+](=O)[O-])c2O)C(=O)N1c1ccccc1 | 1.4 µM | 85 µM | 1.4 µM | Not Active | – |
| O=C(O)c1cccc(S(=O)(=O)Nc2ccccc2C(=O)O)c1 | 0.25 µM | 170 µM | 0.22 µM | Not Active | IC50 [6]: Not Active |
| O=c1oc2cc(Br)c(O)c(Br)c2s1 | 10 µM | 120 µM | 10 µM | – | – |
| COC(=O)Oc1c(Cl)cc2oc(=O)sc2c1[N+](=O)[O-] | 3.3 µM | 45 µM | 1.8 µM | Not Active | – |
| O=C(O)c1cc(S(=O)(=O)Nc2ccccc2C(=O)O)ccc1Br | 0.24 µM | 200 µM | 0.094 µM | Not Active | IC50 [6]: Not Active |
| O=P(O)(O)C12CC3CC(CC(C3)C1)C2 | – | – | – | – | Ki [1]: > 5000 µM |
| COC(=O)Oc1c([N+](=O)[O-])cc2oc(=O)sc2c1[N+](=O)[O-] | 0.87 µM | 32 µM | 0.53 µM | – | EC50 (Pseudomonas aeruginosa [7]): > 5000 µM; Ki [8]: 40 µM; EC50 (Pseudomonas aeruginosa [9]): Not Active; Ki [10]: 0.35 µM; EC50 (Pseudomonas aeruginosa [11]): > 5000 µM; Ki [12]: 0.8 µM; EC50 (Pseudomonas aeruginosa [13]): > 5000 µM; EC50 (Yersinia enterocolitica): 2300 µM; EC50 (Pseudomonas aeruginosa [14]): Not Active; EC50 (Pseudomonas aeruginosa [15]): Not Active |
